High-throughput results: PubChem BioAssay, several laboratories
Sampled rows, rich in hits. Any-hit rate of the full collection: about 2.6%.
MT stabilizer = microtubule stabilizers in HeLa cells | HeLa tubulin immunostaining HCS, 24 h; share of cells brighter than vehicle mean+2SD | 200,000 tested, 0.83% active | % tubulin-high responders, % at 10 µM;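 active = plate Z-score above 3 for both tubulin-high and condensed-nucleus cell shares, with cell loss under 80%, at 10 µM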;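 note: anti alpha tubulin signal scored within the nucleus-defined area of each cell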
NPY Y1 blocker = antagonists of human neuropeptide Y receptor Y1. 200,000 tested, 1% active. inhibition, % at 3.6 µM. HEK293-CNG Y1 cells, membrane potential fluorescence; NPY at EC95, then isoproterenol. AID 1040;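 active = inhibition above the campaign mean inhibition of all tested compounds plus 3 SD, cut at about 20% in these data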
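Test system: HEK293 cells co-expressing NPY Y1 receptor and cyclic-nucleotide gated channel; Also added: NPY (25 nM), isoproterenol (1 µM), Ro 20-1724 (25 µM); Compound dosing: one concentration, 3.6 µM, in 0.4% DMSO; Timing: dye 3 h, compound 60 min room temperature, stimulation 45 min; Technique: Membrane-potential fluorescent dye readout.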
NPY Y2 blocker = antagonists of human neuropeptide Y receptor Y2 | inhibition, % at 2.7 µM | NPY-Y2 expressing cells, antagonist mode | 140,000 tested, 0.99% active; in the data active = inhibition above about 17%
Target sequence (P49146 whole entry, looked up): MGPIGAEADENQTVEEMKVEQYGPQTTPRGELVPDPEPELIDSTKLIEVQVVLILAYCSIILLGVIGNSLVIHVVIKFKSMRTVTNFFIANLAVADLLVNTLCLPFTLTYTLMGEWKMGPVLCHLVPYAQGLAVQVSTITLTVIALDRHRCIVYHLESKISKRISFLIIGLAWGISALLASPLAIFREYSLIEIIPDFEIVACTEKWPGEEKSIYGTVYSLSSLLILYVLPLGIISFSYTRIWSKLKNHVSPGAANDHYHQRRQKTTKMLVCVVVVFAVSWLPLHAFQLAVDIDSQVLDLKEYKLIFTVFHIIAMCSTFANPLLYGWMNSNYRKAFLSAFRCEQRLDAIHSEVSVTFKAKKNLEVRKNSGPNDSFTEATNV
NPY-Y2 PAM-ag = potentiates or activates human NPY-Y2 receptor; cells expressing NPY-Y2, potentiator/agonist read-out; activation, % at 3.6 µM; 220,000 tested, 0.45% active; in the data active = activation above about 27%;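 note: cells stimulated with NPY near EC25 plus isoproterenol at EC100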
bCat nuc transl = beta-catenin nuclear translocation modulation. HeLa beta-catenin nuclear translocation, immunofluorescence imaging. nuclear translocation activity, % at 5 µM. 190,000 tested, 0.3% active;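 active = nuclear translocation activity above 50% at 5 µM, with a well cell count of 50 or more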;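 note: per-cell ratio of nuclear to cytoplasmic median beta-catenin stain intensity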
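test system = HeLa cells, endogenous beta-catenin | dosing = single 5 µM dose plus 0.02–20 µM confirmation series | times = compound treatment 24 h, 37°C, 5% CO2 | technique = beta-catenin immunofluorescence imaging with DAPI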
NPY1 pot ag = potentiates or activates human NPY-Y1 receptor; P25929; NPY-Y1 expressing cells, potentiator/agonist activation; 220,000 tested, 0.37% active; activation, % at 3.6 µM; in the data active = activation above about 33%, passing the limit was not always enough;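 note: cells stimulated with NPY at EC10 then isoproterenol at EC100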
A number is an active result; i = inactive; nt = no result given.

SMILES	MT stabilizer	NPY Y1 blocker	NPY Y2 blocker	NPY-Y2 PAM-ag	bCat nuc transl	NPY1 pot ag
CC1(c2ccc(OC(F)F)cc2)NC(=O)N(/N=C/c2c(O)ccc3ccccc23)C1=O (centres undefined)	i	i	i	i	i	i
Cc1cc(C(=O)Cn2nc(C(=O)O)c3ccccc3c2=O)c(C)n1-c1cccc(C(F)(F)F)c1	nt	nt	nt	i	i	i
Cn1c(-c2ccccc2)cc2c3no[n+]([O-])c3ccc21	i	i	i	i	nt	i
O=C1c2nccnc2C(=O)N1c1ccc(F)cc1	i	i	nt	i	i	i
Cc1ccc(C(=O)Nc2ccccc2N2CCN(C(=O)C(C)C)CC2)cc1	i	i	i	i	i	i
Cc1ccc2nc(SCC(=O)NNC(=O)c3ccccc3)[nH]c2c1	i	i	i	i	i	i
C=CCc1cc(/C=C2/NC(=O)N(CC(=O)OC)C2=O)cc(OC)c1O	i	i	nt	i	i	i
COC(=O)CCSC(=S)N1CCOCC1	nt	nt	nt	i	i	i
COc1ccccc1C(CC(=O)c1ccccc1)CC(=O)c1ccccc1	i	20.7	nt	i	i	i
COc1ccc(C2=Nn3c(nnc3C3CCCCC3)SC2)cc1OC	i	27	58	i	nt	i
CCCN(CCC)CCCNC(=O)C1c2cc(OC)c(OC)cc2C(=O)N(C)C1c1cccnc1 (centres undefined)	i	i	nt	i	nt	i
Cc1cc(NC(=O)CSc2nc(-c3ccco3)cc(C(F)(F)F)n2)no1	39.1	i	i	i	i	i
COc1cc(C(=O)OCn2nnc3ccccc3c2=O)cc(OC)c1OC	i	i	i	i	83	i
COc1ccc(OC)c(C(=O)c2oc3ccccc3c2NC(C)=O)c1	17	i	i	i	i	i
Cc1noc(C)c1COc1cccc(C(=O)Nc2ccc3c(c2)OCO3)c1	17	i	nt	i	i	i
CCOC(=O)C1=C(N)n2c(s/c(=C\c3ccco3)c2=O)=C(C(=O)OCC)C1c1ccco1 (centres undefined)	47	i	i	i	55	i
CC1C/C(=C/c2ccncc2)C(=O)/C(=C/c2ccncc2)C1 (centres undefined)	37	i	nt	i	nt	i
O=C(C(Sc1ccccc1)c1ccccc1)N1CCN(c2ccccc2F)CC1 (centres undefined)	i	35.7	20.0	i	i	i
O/N=C/c1cc(Br)ccc1OCc1ccc(F)cc1	i	i	17.6	i	nt	i
CCOc1cc(N2CCOCC2)c(OCC)cc1NC(=O)c1ccc(=O)n(Cc2ccccc2)n1	nt	nt	nt	nt	i	nt
CCCNC(=O)c1sc2c(c1C(=O)Nc1ccccn1)CCCC2	i	21.4	nt	i	i	i
COc1ccc(C(=O)Nc2ccccc2C(=O)NCc2ccco2)cc1OC	i	i	i	i	i	i
Nc1ccc(-c2cc(-c3cccc(N)c3)nc(-c3ccccc3)n2)cc1	i	i	i	45.0	i	53.8
O=C(Nc1ccccc1C(=O)N/N=C/c1ccncc1)c1ccccc1	i	i	nt	i	nt	i
CC(C)(C)N(NC(=O)c1ccccc1)C(=O)c1ccc(C(=O)N(NC(=O)c2ccccc2)C(C)(C)C)cc1	i	i	i	i	i	i
SMILES	MT stabilizer	NPY Y1 blocker	NPY Y2 blocker	NPY-Y2 PAM-ag	bCat nuc transl	NPY1 pot ag
CCCCn1c(SCC(=O)NCc2cccs2)nc2c1c(=O)n(C)c(=O)n2C	i	i	i	i	i	i
Cc1ccc(S(=O)(=O)N2CC3CCCN3c3ccc(C(F)(F)F)cc32)cc1 (centres undefined)	i	i	i	28	nt	i
CCCN(CCC)S(=O)(=O)c1ccc(Cl)c([N+](=O)[O-])c1	i	i	nt	77	i	77
Cc1cccc(-n2c(CNC(=O)c3cccc([N+](=O)[O-])c3C)n[nH]c2=S)c1	14	i	nt	i	i	i
COc1ccc(C)cc1NC(=O)COC(=O)C1CCN(C(=O)c2ccc(Cl)cc2)CC1	i	i	nt	89.6	i	86.2
Cc1ccc(Cn2ccc(NC(=O)CCSc3nc(-c4ccco4)cc(C(F)(F)F)n3)n2)cc1	35.7	i	i	i	i	i
COCCCNC1=C(Cl)C(=O)c2ccccc2C1=O	nt	nt	nt	i	i	i
NC(=O)c1nnn(-c2nonc2N)c1-c1ccc([N+](=O)[O-])cc1	i	i	nt	i	i	i
COCCCNc1c2c3c(cccc3[nH]c1=O)C(=O)c1ccccc1-2	14.7	i	i	i	nt	i
Cc1cc(F)ccc1NCc1ccc([N+](=O)[O-])cc1	i	i	nt	i	i	i
